Legend:
[1] = Inhibition of TPA-induced EBV-early antigen activation in human Raji cells after 48 hrs by indirect immunofluorescence method; type: cell-based, human gammaherpesvirus 4
Summary of the method: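 EBV-EA activation induced in Raji cells by 32 pmol/mL TPA, with compounds tested over molar ratios relative to TPA. IC50 is the compound concentration inhibiting 50% of the positive control activated with 32 nM TPA.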

[2] = tested on: human gammaherpesvirus 4; assay: Inhibition of TPA-induced EBV-early antigen activation in human Raji cells assessed as reduction in EBV-EA positive cells at 10 molar ratio per TPA after 48 hrs by indirect immunofluorescence method relative to TPA; values are per cent of control
[3] = tested on: human gammaherpesvirus 4; assay: Inhibition of TPA-induced EBV-early antigen activation in human Raji cells assessed as reduction in EBV-EA positive cells at 500 molar ratio per TPA after 48 hrs by indirect immunofluorescence method relative to TPA; values are per cent of control
[4] = tested on: human gammaherpesvirus 4; assay: Inhibition of TPA-induced EBV-early antigen activation in human Raji cells assessed as reduction in EBV-EA positive cells at 100 molar ratio per TPA after 48 hrs by indirect immunofluorescence method relative to TPA; values are per cent of control
[5] = tested on: human gammaherpesvirus 4; assay: Inhibition of TPA-induced EBV-early antigen activation in human Raji cells assessed as reduction in EBV-EA positive cells at 1000 molar ratio per TPA after 48 hrs by indirect immunofluorescence method relative to TPA; values are per cent of control
[6] = Cytotoxicity against human Raji cells assessed as cell viability at 1000 molar ratio per TPA after 48 hrs by trypan blue staining based method; details: read-out: Activity
Summary of the method: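 Raji cells exposed to test compounds at 1000 mol ratio to TPA (TPA 32 pmol/mL) in the EBV-EA activation assay; viability of treated cells scored by trypan blue staining and reported as percentage.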

| Compound | IC50 [1] | level, % of control [2] | level, % of control [3] | level, % of control [4] | level, % of control [5] | viability at 48 h, 1000 molar ratio per TPA [6] |
| --- | --- | --- | --- | --- | --- | --- |
| COc1cc(/C=C/C(=O)CC(=O)/C=C/c2ccc(O)c(OC)c2)ccc1O [CURCUMIN] | 12.1 µM | 100% | 21.1% | 80.1% | 0% |  |
| COc1c2c(c(CC=C(C)C)c(O)c1C(C)=O)OC(C)(C)C(O)C2 (racemic) | 7.3 µM | 92.4% | 26.5% | 65.5% | 0% | 60% |
| COc1c(CC=C(C)C)c2c(c(OC(C)=O)c1C(C)=O)CC(C(C)(C)O)O2 (stereo not given) | 15 µM | 100% | 43.8% | 71% | 7% | 60% |
| COc1c(CCC(C)C)c2c(c(O)c1C(C)=O)CC(O)C(C)(C)O2 (stereo not given) | 8.1 µM | 97.8% | 36.6% | 78.8% | 0% | 60% |
| COc1c(CC=C(C)C)c(O)c2c(c1C(C)=O)OC(C)(C)C(O)C2 (racemic) | 8.4 µM | 96.6% | 27.1% | 68.2% | 1.5% | 60% |
| COc1c(CC=C(C)C)c2c(c(O)c1C(C)=O)CC(O)C(C)(C)O2 (racemic) | 8.9 µM | 96.9% | 29.1% | 72.5% | 3% | 60% |
| COc1c2c(c(CC=C(C)C)c(OC(C)=O)c1C(C)=O)OC(C(C)(C)O)C2 (stereo not given) | 9.6 µM | 97.8% | 33.9% | 78.6% | 5.3% | 60% |
| COc1c2c(cc(O)c1C(C)=O)OC(O)C2 (racemic) | 15.7 µM | 100% | 53.3% | 77.9% | 10.8% | 60% |
| COc1c2c(c(CC=C(C)C)c(O)c1C(C)=O)OC(C(C)(C)O)C2 (racemic) | 7.7 µM | 93.3% | 30.6% | 74.3% | 0% | 60% |
| COc1c2c(c(CCC(C)C)c(O)c1C(C)=O)OC(C)(C)C(O)C2 (racemic) | 9.3 µM | 97.7% | 31.5% | 76% | 4.9% | 60% |
| COc1c(CC=C(C)C)c2c(c(O)c1C(C)=O)CC(C(C)(C)O)O2 (racemic) | 8 µM | 94.9% | 32% | 75.5% | 0% | 60% |

From ChEMBL document CHEMBL3994589, “Total Synthesis and in Vitro Anti-Tumor-Promoting Activities of Racemic Acetophenone Monomers from Acronychia trifoliolata” (J Nat Prod, 2016)
